ChEMBL document CHEMBL3351945, “Effect of dehydroepiandrosterone derivatives on the activity of 5α-reductase isoenzymes and on cancer cell line PC-3” (Bioorg Med Chem, 2014)
Activity calls are given as the source filed them. The calls are words filed in the database; no cut-off is given here.

How the values were obtained:
[1] = target: T1, 3-oxo-5-alpha-steroid 4-dehydrogenase 1 (Rattus norvegicus, UniProt P24008); assay: Inhibition of rat liver 5alpha-reductase type 1 assessed as conversion of [3H]testosterone to dihydrotestosterone
T1 sequence (P24008 whole entry): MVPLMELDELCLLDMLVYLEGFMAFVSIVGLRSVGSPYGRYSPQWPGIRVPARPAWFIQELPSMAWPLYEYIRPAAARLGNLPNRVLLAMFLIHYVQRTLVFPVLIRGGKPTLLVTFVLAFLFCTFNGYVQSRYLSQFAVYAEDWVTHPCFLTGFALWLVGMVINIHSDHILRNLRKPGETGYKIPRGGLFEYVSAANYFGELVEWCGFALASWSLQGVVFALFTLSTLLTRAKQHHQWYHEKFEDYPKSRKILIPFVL
Procedure, shortened: (§1)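 Each reaction contained 1 mM DTT in 40 mM sodium phosphate, 2 nM [3H]T and 2 mM NADPH. Type 1 ran at pH 8.0 with 6.31 µM T added and 90 µg solubilized rat liver microsomal protein. Type 2 ran at pH 6.5 with 50 µg human prostate membrane protein. Inhibitors were tested at 1e-11–1e-3 M, in duplicate, 60 min at 37.5 °C. Reactions were stopped with dichloromethane, DHT separated by TLC and radioscanned, and IC50 taken from inhibition curves.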

PC-3 = assay: (§2) Cytotoxicity against human PC3 cells assessed as growth inhibition at 50 uM after 48 hrs by SRB assay; format: functional
Procedure, shortened: (§3)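 PC-3 cells (NCI) were grown in RPMI-1640 with 10% FBS, 2 mM L-glutamine, antibiotics/amphotericin B and 1% nonessential amino acids at 37 °C in 5% CO2. Viability exceeded 95% (trypan blue). Cells were seeded at 5000–10000/well, given 24 h, then exposed 48 h to 50 µM compound. Cells were fixed in cold TCA, stained with 0.4% SRB and read at 515 nm after Tris solubilization. Inhibition = 100 − (sample/vehicle absorbance × 100).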

[2] = target: T2, 3-oxo-5-alpha-steroid 4-dehydrogenase 2 (Homo sapiens, UniProt P31213); assay: Inhibition of human prostate 5alpha-reductase type 2 assessed as conversion of [3H]testosterone to dihydrotestosterone; set-up: species or system Prostate gland; procedure, shortened: as §1
T2 sequence (P31213 whole entry): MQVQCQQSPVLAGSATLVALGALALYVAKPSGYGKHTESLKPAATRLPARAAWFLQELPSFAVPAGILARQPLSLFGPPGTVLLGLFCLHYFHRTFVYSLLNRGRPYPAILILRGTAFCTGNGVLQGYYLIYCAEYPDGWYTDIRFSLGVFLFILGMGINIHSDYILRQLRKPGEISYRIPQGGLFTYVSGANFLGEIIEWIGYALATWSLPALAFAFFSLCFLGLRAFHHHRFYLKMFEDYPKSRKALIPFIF

[3] = Cytotoxicity against Swiss mouse primary peritoneal macrophages assessed as growth inhibition at 50 uM after 48 hrs by MTT assay; conditions: for growth inhibition (GI): peritoneal macrophage cell, 48 h, 50 µM; for inhibition at 48 h, 50 µM: Swiss, primary peritoneal macrophages, read-out: GI
[4] = as §2; format: functional; conditions: PC-3, 48 h, read-out: GI; procedure, shortened: as §3

| IC50 ([1]; read-out: IC50) [µM] | IC50 [2] | SMILES | IC50 [1] | growth inhibition (GI) (PC-3) | IC50 ([2]; read-out: IC50) [µM] | growth inhibition (GI) [3] | inhibition of growth at 50 µM [4] [%] | inhibition at 48 h, 50 µM [3] [%] |
| --- | --- | --- | --- | --- | --- | --- | --- | --- |
|  |  | C[C@]12CC[C@H](OC(=O)C3CCCC3)CC1=CC[C@@H]1[C@@H]2CC[C@]2(C)C(Cl)=C(C=O)C[C@@H]12 | Not Active | inactive | 0.05 | Non-toxic |  |  |
| 630 |  | CC(C)(C)NC(=O)[C@H]1CC[C@H]2[C@@H]3CC[C@H]4NC(=O)C=C[C@]4(C)[C@H]3CC[C@]12C [FINASTERIDE] |  | inactive |  | Non-toxic |  |  |
|  |  | C[C@]12CC[C@H](OC(=O)C3CCCCC3)CC1=CC[C@@H]1[C@@H]2CC[C@]2(C)C(Cl)=C(C=O)C[C@@H]12 | Not Active | inactive | 0.008 | Non-toxic |  |  |
| 250 | Not Active | C[C@]12CC[C@H](OC(=O)C3CCC3)CC1=CC[C@@H]1[C@@H]2CC[C@]2(C)C(n3ccnc3)=C(C=O)C[C@@H]12 |  | inactive |  | Non-toxic |  |  |
|  |  | C[C@]12CC[C@H](OC(=O)C3CC3)CC1=CC[C@@H]1[C@@H]2CC[C@]2(C)C(Cl)=C(C=O)C[C@@H]12 | Not Active | inactive | 0.0032 | Non-toxic |  |  |
| 100 | Not Active | C[C@]12CC[C@H](OC(=O)c3ccc(Cl)cc3)CC1=CC[C@@H]1[C@@H]2CC[C@]2(C)C(n3ccnc3)=C(C=O)C[C@@H]12 |  |  |  |  | 98.2 | 29.2 |
|  |  | C[C@]12CC[C@H](OC(=O)C3CCC3)CC1=CC[C@@H]1[C@@H]2CC[C@]2(C)C(Cl)=C(C=O)C[C@@H]12 | Not Active | inactive | 0.013 | Non-toxic |  |  |
| 320 | Not Active | C[C@]12CC[C@H](OC(=O)C3CCCCCC3)CC1=CC[C@@H]1[C@@H]2CC[C@]2(C)C(n3ccnc3)=C(C=O)C[C@@H]12 |  | inactive |  | Non-toxic |  |  |
|  |  | CC(=O)O[C@H]1CC[C@@]2(C)C(=CC[C@@H]3[C@@H]2CC[C@]2(C)C(Cl)=C(C=O)C[C@@H]32)C1 | Not Active | inactive | 0.05 | Non-toxic |  |  |
|  |  | C[C@]12CC[C@H](OC(=O)C3CCCCCC3)CC1=CC[C@@H]1[C@@H]2CC[C@]2(C)C(Cl)=C(C=O)C[C@@H]12 | Not Active | inactive | 0.015 | Non-toxic |  |  |
| 320 | Not Active | C[C@]12CC[C@H](OC(=O)c3ccc(F)cc3)CC1=CC[C@@H]1[C@@H]2CC[C@]2(C)C(n3ccnc3)=C(C=O)C[C@@H]12 |  |  |  |  | 100 | 30.1 |
| 300 | Not Active | C[C@]12CC[C@H](OC(=O)C3CCCCC3)CC1=CC[C@@H]1[C@@H]2CC[C@]2(C)C(n3ccnc3)=C(C=O)C[C@@H]12 |  | inactive |  | Non-toxic |  |  |
| 200 | Not Active | C[C@]12CC[C@H](OC(=O)C3CC3)CC1=CC[C@@H]1[C@@H]2CC[C@]2(C)C(n3ccnc3)=C(C=O)C[C@@H]12 |  |  |  |  | 100 | 41.5 |
|  | Not Active | CC(=O)O[C@H]1CC[C@@]2(C)C(=CC[C@@H]3[C@@H]2CC[C@]2(C)C(n4ccnc4)=C(C=O)C[C@@H]32)C1 | Not Active |  |  |  | 56.5 | 36.2 |
| 265 | Not Active | C[C@]12CC[C@H](OC(=O)C3CCCC3)CC1=CC[C@@H]1[C@@H]2CC[C@]2(C)C(n3ccnc3)=C(C=O)C[C@@H]12 |  | inactive |  | Non-toxic |  |  |
| 300 | Not Active | C[C@]12CC[C@H](OC(=O)c3ccc(I)cc3)CC1=CC[C@@H]1[C@@H]2CC[C@]2(C)C(n3ccnc3)=C(C=O)C[C@@H]12 |  | inactive |  | Non-toxic |  |  |
| 94.5 | Not Active | C[C@]12CC[C@H](OC(=O)c3ccc(Br)cc3)CC1=CC[C@@H]1[C@@H]2CC[C@]2(C)C(n3ccnc3)=C(C=O)C[C@@H]12 |  |  |  |  | 100 | 40.3 |

| SMILES | IC50 ([1]; read-out: IC50) [µM] | IC50 [2] | IC50 [1] | growth inhibition (GI) (PC-3) | IC50 ([2]; read-out: IC50) [µM] | growth inhibition (GI) [3] | inhibition of growth at 50 µM [4] [%] | inhibition at 48 h, 50 µM [3] [%] |
| --- | --- | --- | --- | --- | --- | --- | --- | --- |
| CC(=O)N1CCN(c2ccc(OCC3COC(Cn4ccnc4)(c4ccc(Cl)cc4Cl)O3)cc2)CC1 (stereo not given) [KETOCONAZOLE] |  | Not Active |  |  |  |  | 85.4 | 41.5 |
